Test results taken from ChEMBL document CHEMBL1123171, “Synthesis of delta 3-1-methylene-1-carbacephems” (1986).
Values after ≈ are worked out from the molar mass of the structure shown.

Columns and labels:
[1] = system: Bacillus subtilis; assay: In vitro antibacterial activity against B. subtilis( NCTC 8236); assay type: functional
How it was run: (§1)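 Agar dilution MIC in diagnostic sensitivity test agar; inoculum 10^5–10^6 cfu/spot applied with a multipoint inoculator. Test compounds were racemic, so reported values are corrected: only one-half of the observed MIC is taken.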

[2] = system: Escherichia coli; assay: In vitro antibacterial activity against Escherichia coli (ESS); assay type: functional; how it was run: as §1
[3] = system: Staphylococcus aureus; assay: Compound was tested in vitro for the antibacterial activity against Staphylococcus aureus (ATCC 6538P); assay type: functional; how it was run: as §1
[4] = system: Sarcina lutea (ATCC 9341); assay: In vitro antibacterial activity against Sarcina lutea (ATCC 9341)

MIC [1] [µg/mL] | MIC [2] [µg/mL] | MIC [3] [µg/mL] | MIC [4] [µg/mL] | Structure (SMILES)
1.5 (≈ 4.21 µM) | 1.5 (≈ 4.21 µM) | 4 (≈ 11.2 µM) | 2 (≈ 5.61 µM) | C=C1C2[C@H](NC(=O)COc3ccccc3)C(=O)N2C(C(=O)O)=CC1(C)C (some centres not stated)
1.5 (≈ 4.22 µM) | 5 (≈ 14.1 µM) | 8 (≈ 22.5 µM) | 0.12 (≈ 0.338 µM) | C=C1C2[C@H](NC(=O)C(N)c3ccccc3)C(=O)N2C(C(=O)O)=CC1(C)C (some centres not stated)
1 (≈ 2.88 µM) | 1 (≈ 2.88 µM) | 0.3 (≈ 0.864 µM) | 0.03 (≈ 0.0864 µM) | CC1=C(C(=O)O)N2C(=O)[C@@H](NC(=O)[C@H](N)c3ccccc3)[C@H]2SC1 [CEPHALEXIN ANHYDROUS]
